In ChEMBL document CHEMBL1144749, “Development of 2-t butyl-N-methyl pyrimidones as potent inhibitors of HIV integrase” (Bioorg Med Chem Lett, 2008):

Tested on: not listed separately
Assay: (§1) Oral bioavailability in Sprague-Dawley rat at 3 mg/kg
Type: ADME, organism-based
Conditions: Sprague-Dawley, in vivo
How it was run: (§2)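 Sprague–Dawley rats dosed iv in 20% DMSO/60% PEG400/20% water, or orally as a 1% methylcellulose suspension. Outputs: AUC after po dosing, plasma clearance, terminal-phase plasma half life after iv dosing, oral bioavailability.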

Compound | bioavailability [%]
CCNC(=O)c1cc(F)ccc1CNC(=O)c1nc(C(C)(C)C)n(C)c(=O)c1O | 30
CNC(=O)c1cc(F)ccc1CNC(=O)c1nc(C(C)(C)C)n(C)c(=O)c1O | 18
Cn1c(C(C)(C)C)nc(C(=O)NCc2ccc(F)cc2C(N)=O)c(O)c1=O | 23
Cn1c(C(C)(C)C)nc(C(=O)NCc2ccc(F)cc2S(C)(=O)=O)c(O)c1=O | 17

Tested on: Rattus norvegicus
Assay: as §1
Type: ADME, organism-based
Conditions: in vivo
How it was run: as §2

Compound | F [%]
CC(C)NC(=O)c1cc(F)ccc1CNC(=O)c1nc(C(C)(C)C)n(C)c(=O)c1O | 44

Species on record: Homo sapiens
Assay: Fraction unbound in human plasma proteins after 1 hr
Conditions: not given

fraction unbound at 1 h | Compound
0.01 | CC(C)NC(=O)c1cc(F)ccc1CNC(=O)c1nc(C(C)(C)C)n(C)c(=O)c1O
0.03 | CCNC(=O)c1cc(F)ccc1CNC(=O)c1nc(C(C)(C)C)n(C)c(=O)c1O
0.07 | CNC(=O)c1cc(F)ccc1CNC(=O)c1nc(C(C)(C)C)n(C)c(=O)c1O
0.18 | CN(C)C(=O)c1cc(F)ccc1CNC(=O)c1nc(C(C)(C)C)n(C)c(=O)c1O

The next lines start with the molecule.

Compound | fraction unbound at 1 h
Cn1c(C(C)(C)C)nc(C(=O)NCc2ccc(F)cc2C(=O)NCC(F)(F)F)c(O)c1=O | 0.01
CN1CCN(C(=O)c2cc(F)ccc2CNC(=O)c2nc(C(C)(C)C)n(C)c(=O)c2O)CC1 | 0.34
CCCNC(=O)c1cc(F)ccc1CNC(=O)c1nc(C(C)(C)C)n(C)c(=O)c1O | 0.02
Cn1c(C(C)(C)C)nc(C(=O)NCc2ccc(F)cc2C(N)=O)c(O)c1=O | 0.06

Tested on: not listed separately
Assay: Clearance in Sprague-Dawley rat plasma at 3 mg/kg, iv and 3 mg/kg, po
Type: ADME, organism-based
Conditions: not given
How it was run: as §2

Compound | clearance [mL/min/kg]
CCNC(=O)c1cc(F)ccc1CNC(=O)c1nc(C(C)(C)C)n(C)c(=O)c1O | 21
CNC(=O)c1cc(F)ccc1CNC(=O)c1nc(C(C)(C)C)n(C)c(=O)c1O | 24
Cn1c(C(C)(C)C)nc(C(=O)NCc2ccc(F)cc2C(N)=O)c(O)c1=O | 55
Cn1c(C(C)(C)C)nc(C(=O)NCc2ccc(F)cc2S(C)(=O)=O)c(O)c1=O | 37

Tested on: not listed separately
Assay: (§3) AUC in Sprague-Dawley rat at 3 mg/kg, po
Type: ADME, organism-based, Plasma
Set-up: dose 3 mg/kg, route oral
Conditions: Sprague-Dawley, plasma
How it was run: as §2

Compound | AUC [µM·h]
CCNC(=O)c1cc(F)ccc1CNC(=O)c1nc(C(C)(C)C)n(C)c(=O)c1O | 1.8
CNC(=O)c1cc(F)ccc1CNC(=O)c1nc(C(C)(C)C)n(C)c(=O)c1O | 1.4
Cn1c(C(C)(C)C)nc(C(=O)NCc2ccc(F)cc2C(N)=O)c(O)c1=O | 0.6
Cn1c(C(C)(C)C)nc(C(=O)NCc2ccc(F)cc2S(C)(=O)=O)c(O)c1=O | 0.6

Tested on: Rattus norvegicus
Assay: as §3
Type: ADME, organism-based, Plasma
Set-up: dose 3 mg/kg, route oral
Conditions: in vivo
How it was run: as §2

Compound | AUC [µM·h]
CC(C)NC(=O)c1cc(F)ccc1CNC(=O)c1nc(C(C)(C)C)n(C)c(=O)c1O | 3.5

Tested on: not listed separately
Assay: Metabolic stability assessed as intrinsic clearance in rat microsome at 1 uM after 90 mins
Type: ADME
Conditions: liver microsomes
How it was run: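 Compound at 1 µM with microsomes at 1 mg/ml. Substrate degradation followed by LC/MS/MS over a 90 min incubation.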

Compound | microsomal CLint at 1 µM [µL/min/mg]
CNC(=O)c1cc(F)ccc1CNC(=O)c1nc(C(C)(C)C)n(C)c(=O)c1O | 16
Cn1c(C(C)(C)C)nc(C(=O)NCc2ccc(F)cc2S(C)(=O)=O)c(O)c1=O | 63

Tested on: Human immunodeficiency virus 1
Assay: Antiviral activity against HIV1 3b in human MT4 cells assessed as inhibition of viral spread in presence of 10% heat-inactivated fetal bovine serum
Type: functional
Conditions: Human immunodeficiency virus 1, 3b, read-out: CIC95
How it was run: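 Spread assay: HIV-1 IIIb infection of MT-4 T-lymphoid cells in medium with 10% heat-inactivated FBS. CIC95 is the concentration inhibiting 95% of viral spread. Mean of at least 3 independent experiments.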

Compound | IC95 [nM]
CC(C)NC(=O)c1cc(F)ccc1CNC(=O)c1nc(C(C)(C)C)n(C)c(=O)c1O | 60
Cn1c(C(C)(C)C)nc(C(=O)NCc2ccc(F)cc2C(=O)NCC(F)(F)F)c(O)c1=O | 30
CCNC(=O)c1cc(F)ccc1CNC(=O)c1nc(C(C)(C)C)n(C)c(=O)c1O | 20
CC(C)(C)c1nc(O)c(O)c(C(=O)NCc2ccc(F)cc2)n1 | 250
CCOc1ccccc1CNC(=O)c1nc(C(C)(C)C)n(C)c(=O)c1O | 120
Cc1noc(-c2cc(F)ccc2CNC(=O)c2nc(C(C)(C)C)n(C)c(=O)c2O)n1 | 20
CC(C)(C)c1nc(O)c(O)c(C(=O)NCc2cccc3cc[nH]c23)n1 | > 1000
CN1CCN(C(=O)c2cc(F)ccc2CNC(=O)c2nc(C(C)(C)C)n(C)c(=O)c2O)CC1 | 120
CCOc1ccccc1CNC(=O)c1nc(C(C)(C)C)nc(O)c1O | 1000
CCCNC(=O)c1cc(F)ccc1CNC(=O)c1nc(C(C)(C)C)n(C)c(=O)c1O | 30
CNC(=O)c1cc(F)ccc1CNC(=O)c1nc(C(C)(C)C)n(C)c(=O)c1O | 10
Cn1c(C(C)(C)C)nc(C(=O)NCc2ccc(F)cc2)c(O)c1=O | 120
Cn1c(C(C)(C)C)nc(C(=O)NCc2ccc(F)cc2C(N)=O)c(O)c1=O | 10
CN(C)C(=O)c1cc(F)ccc1CNC(=O)c1nc(C(C)(C)C)n(C)c(=O)c1O | 30
Cc1noc(-c2cc(F)ccc2CNC(=O)c2nc(C(C)(C)C)nc(O)c2O)n1 | 120
Cn1c(C(C)(C)C)nc(C(=O)NCc2cccc3cc[nH]c23)c(O)c1=O | 1000
O=C(NCc1ccc(F)cc1)c1nc(-c2cccs2)nc(O)c1O | > 10000
Cn1c(C(C)(C)C)nc(C(=O)NCc2ccc(F)cc2C(=O)N2CCCC2)c(O)c1=O | 120
Cn1c(C(C)(C)C)nc(C(=O)NCc2ccc(F)cc2S(C)(=O)=O)c(O)c1=O | 10

Molecular target: Human immunodeficiency virus type 1 integrase (Human immunodeficiency virus 1, UniProt Q7ZJM1)
Sequence (Q7ZJM1 whole entry): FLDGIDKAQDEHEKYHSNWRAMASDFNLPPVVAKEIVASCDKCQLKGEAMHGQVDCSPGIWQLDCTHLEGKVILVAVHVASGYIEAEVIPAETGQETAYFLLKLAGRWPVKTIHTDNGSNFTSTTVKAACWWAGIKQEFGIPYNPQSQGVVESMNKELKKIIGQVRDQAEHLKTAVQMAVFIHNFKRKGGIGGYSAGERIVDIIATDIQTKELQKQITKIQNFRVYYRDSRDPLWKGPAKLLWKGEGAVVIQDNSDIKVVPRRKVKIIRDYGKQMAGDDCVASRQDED
Assay: Inhibition of HIV1 recombinant integrase strand transfer activity
Conditions: not given
How it was run: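 Strand-transfer assay: inhibitors added after integrase assembly and washes. IC50 is the concentration reducing integrase activity by 50%. Mean of at least three independent experiments.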

IC50 [nM] | Compound
90 | CC(C)NC(=O)c1cc(F)ccc1CNC(=O)c1nc(C(C)(C)C)n(C)c(=O)c1O
70 | CCNC(=O)c1cc(F)ccc1CNC(=O)c1nc(C(C)(C)C)n(C)c(=O)c1O
20 | Cc1noc(-c2cc(F)ccc2CNC(=O)c2nc(C(C)(C)C)n(C)c(=O)c2O)n1
10 | CC(C)(C)c1nc(O)c(O)c(C(=O)NCc2cccc3cc[nH]c23)n1
10 | CCOc1ccccc1CNC(=O)c1nc(C(C)(C)C)nc(O)c1O
20 | CNC(=O)c1cc(F)ccc1CNC(=O)c1nc(C(C)(C)C)n(C)c(=O)c1O
180 | CN(C)C(=O)c1cc(F)ccc1CNC(=O)c1nc(C(C)(C)C)n(C)c(=O)c1O
230 | Cn1c(C(C)(C)C)nc(C(=O)NCc2ccc(F)cc2C(=O)N2CCCC2)c(O)c1=O
20 | Cn1c(C(C)(C)C)nc(C(=O)NCc2ccc(F)cc2S(C)(=O)=O)c(O)c1=O

Continued, molecule first:

Compound | IC50 [nM]
Cn1c(C(C)(C)C)nc(C(=O)NCc2ccc(F)cc2C(=O)NCC(F)(F)F)c(O)c1=O | 90
CC(C)(C)c1nc(O)c(O)c(C(=O)NCc2ccc(F)cc2)n1 | 10
CCOc1ccccc1CNC(=O)c1nc(C(C)(C)C)n(C)c(=O)c1O | 20
CN1CCN(C(=O)c2cc(F)ccc2CNC(=O)c2nc(C(C)(C)C)n(C)c(=O)c2O)CC1 | 490
CC(C)(C)c1nc(O)c(O)c(C(=O)NCc2ccc(F)cc2S(C)(=O)=O)n1 | 60
CCCNC(=O)c1cc(F)ccc1CNC(=O)c1nc(C(C)(C)C)n(C)c(=O)c1O | 70
Cn1c(C(C)(C)C)nc(C(=O)NCc2ccc(F)cc2)c(O)c1=O | 10
Cn1c(C(C)(C)C)nc(C(=O)NCc2ccc(F)cc2C(N)=O)c(O)c1=O | 20
CNC(=O)c1cc(F)ccc1CNC(=O)c1nc(C(C)(C)C)nc(O)c1O | 20
Cc1noc(-c2cc(F)ccc2CNC(=O)c2nc(C(C)(C)C)nc(O)c2O)n1 | 20
Cn1c(C(C)(C)C)nc(C(=O)NCc2cccc3cc[nH]c23)c(O)c1=O | 20

Tested on: not listed separately
Assay: Terminal half life in Sprague-Dawley rat plasma at 3 mg/kg, iv
Type: ADME, organism-based
Set-up: dose 3 mg/kg, route intravenous
Conditions: not given
How it was run: as §2

Compound | half-life [h]
CC(C)NC(=O)c1cc(F)ccc1CNC(=O)c1nc(C(C)(C)C)n(C)c(=O)c1O | 1.6
CCNC(=O)c1cc(F)ccc1CNC(=O)c1nc(C(C)(C)C)n(C)c(=O)c1O | 2.6
CNC(=O)c1cc(F)ccc1CNC(=O)c1nc(C(C)(C)C)n(C)c(=O)c1O | 1.6
Cn1c(C(C)(C)C)nc(C(=O)NCc2ccc(F)cc2C(N)=O)c(O)c1=O | 3.6
Cn1c(C(C)(C)C)nc(C(=O)NCc2ccc(F)cc2S(C)(=O)=O)c(O)c1=O | 1.8

Tested on: Human immunodeficiency virus 1
Assay: Antiviral activity against HIV1 3b in human MT4 cells assessed as inhibition of viral spread in presence of 50% normal human serum
Type: functional
Conditions: Human immunodeficiency virus 1, 3b, read-out: CIC95
How it was run: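 Spread assay: HIV-1 IIIb infection of MT-4 T-lymphoid cells run with 50% normal human serum. CIC95 is the concentration inhibiting 95% of viral spread.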

Compound | IC95 [nM]
CC(C)NC(=O)c1cc(F)ccc1CNC(=O)c1nc(C(C)(C)C)n(C)c(=O)c1O | 60
Cn1c(C(C)(C)C)nc(C(=O)NCc2ccc(F)cc2C(=O)NCC(F)(F)F)c(O)c1=O | 120
CCNC(=O)c1cc(F)ccc1CNC(=O)c1nc(C(C)(C)C)n(C)c(=O)c1O | 20
CC(C)(C)c1nc(O)c(O)c(C(=O)NCc2ccc(F)cc2)n1 | 2500
CCOc1ccccc1CNC(=O)c1nc(C(C)(C)C)n(C)c(=O)c1O | 500
Cc1noc(-c2cc(F)ccc2CNC(=O)c2nc(C(C)(C)C)n(C)c(=O)c2O)n1 | 120
CC(C)(C)c1nc(O)c(O)c(C(=O)NCc2cccc3cc[nH]c23)n1 | > 1000
CN1CCN(C(=O)c2cc(F)ccc2CNC(=O)c2nc(C(C)(C)C)n(C)c(=O)c2O)CC1 | 120
CCOc1ccccc1CNC(=O)c1nc(C(C)(C)C)nc(O)c1O | > 1000
CCCNC(=O)c1cc(F)ccc1CNC(=O)c1nc(C(C)(C)C)n(C)c(=O)c1O | 60
CNC(=O)c1cc(F)ccc1CNC(=O)c1nc(C(C)(C)C)n(C)c(=O)c1O | 10
Cn1c(C(C)(C)C)nc(C(=O)NCc2ccc(F)cc2)c(O)c1=O | 370
Cn1c(C(C)(C)C)nc(C(=O)NCc2ccc(F)cc2C(N)=O)c(O)c1=O | 10
CN(C)C(=O)c1cc(F)ccc1CNC(=O)c1nc(C(C)(C)C)n(C)c(=O)c1O | 30
Cc1noc(-c2cc(F)ccc2CNC(=O)c2nc(C(C)(C)C)nc(O)c2O)n1 | > 1000
Cn1c(C(C)(C)C)nc(C(=O)NCc2cccc3cc[nH]c23)c(O)c1=O | > 1000
Cn1c(C(C)(C)C)nc(C(=O)NCc2ccc(F)cc2C(=O)N2CCCC2)c(O)c1=O | 120
Cn1c(C(C)(C)C)nc(C(=O)NCc2ccc(F)cc2S(C)(=O)=O)c(O)c1=O | 20
